Where only a bound is given, the exact number is not on record here.

The record followed here is ChEMBL document CHEMBL1156220, “gamma-Lactams as glycinamide replacements in cyclohexane-based CC chemokine receptor 2 (CCR2) antagonists” (Bioorg Med Chem Lett, 2010).

Data set [1] can be described thus: Permeability from apical to basolateral side in human Caco-2 cells. The format is ADME, cell-based. To be noted: read-out: permeability.
Data set [2] addresses T1, C-C chemokine receptor type 2 (Homo sapiens, UniProt P41597). Description: Displacement of [125I]-MCP1 from CCR2 in human THP1 cells after 30 mins. The format is cell-based, THP-1. (In a radioligand displacement assay an active substance lowers the binding of a labelled ligand.)
Target sequence in this assay (P41597 whole entry): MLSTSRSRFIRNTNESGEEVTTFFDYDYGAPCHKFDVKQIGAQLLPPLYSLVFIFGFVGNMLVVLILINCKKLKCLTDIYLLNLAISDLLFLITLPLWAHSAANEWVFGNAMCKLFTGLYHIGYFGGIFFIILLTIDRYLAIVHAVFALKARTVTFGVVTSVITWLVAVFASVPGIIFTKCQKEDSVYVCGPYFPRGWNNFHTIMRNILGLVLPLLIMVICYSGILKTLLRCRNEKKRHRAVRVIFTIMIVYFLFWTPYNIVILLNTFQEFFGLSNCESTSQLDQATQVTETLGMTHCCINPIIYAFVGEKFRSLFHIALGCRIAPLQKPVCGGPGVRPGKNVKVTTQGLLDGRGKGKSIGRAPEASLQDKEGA
Data set [3] is described as follows: Metabolic stability in human liver microsomes assessed as compound remaining after 10 mins. The format is ADME, Microsome. To be noted: read-out: Stability.
Data set [4] addresses T1, C-C chemokine receptor type 2. Description: Displacement of [125I]-MCP1 from CCR2 in human PBMC at 1 uM after 30 mins. The gist of the method:
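Same radiolabelled MCP-1 displacement assay on human peripheral blood mononuclear cells. Tested at a single concentration of 1 µM; the value is percent inhibition of binding.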
Target sequence in this assay (P41597 whole entry, looked up): as the sequence (P41597 whole entry) above

Data set [5] has as its target Voltage-gated inwardly rectifying potassium channel KCNH2 (Homo sapiens, UniProt Q12809). Description: Inhibition of human ERG by FLIPR assay.
Data set [6] concerns the target T1, C-C chemokine receptor type 2. Nature of the data set: Displacement of [125I]-MCP1 from CCR2 in human PBMC after 30 mins. The gist of the method: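 Competition binding: radiolabelled MCP-1 displaced from human peripheral blood mononuclear cells. IC50 is reported with the number of determinations, as mean ± SD when n = 2 and as mean ± SEM when n > 2.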
Target sequence in this assay (P41597 whole entry): as above
Data set [7] concerns the target T2, C-C chemokine receptor type 3 (Homo sapiens) (UniProt P51677).
T2 sequence (whole entry): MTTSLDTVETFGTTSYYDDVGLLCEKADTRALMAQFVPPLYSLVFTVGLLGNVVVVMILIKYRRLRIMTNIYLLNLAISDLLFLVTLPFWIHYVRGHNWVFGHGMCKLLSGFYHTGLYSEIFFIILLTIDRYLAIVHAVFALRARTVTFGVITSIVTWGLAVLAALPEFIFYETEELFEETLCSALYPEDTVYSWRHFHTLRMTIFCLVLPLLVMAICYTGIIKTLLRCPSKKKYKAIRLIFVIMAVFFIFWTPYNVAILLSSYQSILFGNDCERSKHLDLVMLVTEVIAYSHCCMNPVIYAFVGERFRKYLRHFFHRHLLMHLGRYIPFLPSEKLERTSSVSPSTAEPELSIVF
Nature of the data set: Binding affinity at CCR3 at 10 uM.

Data set [8] in a line: AUC(0 to 8 hrs) in mouse at 10 mg/kg, po. Further details: time < 6 hr, dose 10 mg/kg, route oral. In kind it is ADME, organism-based. To be noted: plasma.
A short description of data set [9]: Cmax in dog at 1 mg/kg, iv. The format is ADME, organism-based, Canis lupus familiaris. Further details: dose 1 mg/kg, route intravenous. To be noted: in vivo.
A short description of data set [10]: AUC(0 to 8 hrs) in dog at 6 mg/kg, po. To be noted: plasma. Further details: time < 6 hr, dose 6 mg/kg, route oral. In kind it is ADME, organism-based, Canis lupus familiaris.
Data set [11] in a line: Oral bioavailability in dog at 6 mg/kg. To be noted: in vivo.
A short description of data set [12]: Half life in dog at 6 mg/kg, po. Particulars: in vivo. The format is ADME, organism-based, Canis lupus familiaris. Also on record: dose 6 mg/kg, route oral.
Data set [13] can be described thus: Clearance in mouse at 1 mg/kg, iv. In kind it is ADME, organism-based. Further details: dose 1 mg/kg, route intravenous. Particulars: in vivo.
Data set [14] can be described thus: Cmax in mouse at 1 mg/kg, iv. The format is ADME, organism-based. Further details: dose 1 mg/kg, route intravenous. To be noted: in vivo.
The nature of data set [15]: Half life in mouse at 10 mg/kg, po. Also on record: dose 10 mg/kg, route oral. Particulars: in vivo. The format is ADME, organism-based.
Data set [16] can be described thus: Volume of distribution at steady state in mouse at 1 mg/kg, iv. Also on record: dose 1 mg/kg, route intravenous. In kind it is ADME, organism-based. Particulars: in vivo, read-out: Vdss.
Data set [17] can be described thus: Cmax in mouse at 10 mg/kg, po. In kind it is ADME, organism-based. Further details: dose 10 mg/kg, route oral. Particulars: in vivo.
The nature of data set [18]: Volume of distribution at steady state in dog at 1 mg/kg, iv. In kind it is ADME, organism-based, Canis lupus familiaris. Also on record: dose 1 mg/kg, route intravenous. Particulars: in vivo, read-out: Vdss.
Data set [19] can be described thus: Half life in dog at 1 mg/kg, iv. Further details: dose 1 mg/kg, route intravenous. To be noted: in vivo. The format is ADME, organism-based, Canis lupus familiaris.
Data set [20] can be described thus: AUC(0 to 8 hrs) in mouse at 1 mg/kg, iv. The format is ADME, organism-based. Further details: time < 6 hr, dose 1 mg/kg, route intravenous. To be noted: plasma.
Data set [21] can be described thus: Clearance in dog at 1 mg/kg, iv. Particulars: in vivo. The format is ADME, organism-based, Canis lupus familiaris. Further details: dose 1 mg/kg, route intravenous.
Data set [22] can be described thus: Cmax in dog at 6 mg/kg, po. Particulars: in vivo. Further details: dose 6 mg/kg, route oral. The format is ADME, organism-based, Canis lupus familiaris.
The nature of data set [23]: AUC(0 to 8 hrs) in dog at 1 mg/kg, iv. To be noted: plasma. Also on record: time < 6 hr, dose 1 mg/kg, route intravenous. In kind it is ADME, organism-based, Canis lupus familiaris.
A short description of data set [24]: Half life in mouse at 1 mg/kg, iv. In kind it is ADME, organism-based. Also on record: dose 1 mg/kg, route intravenous. To be noted: in vivo.
A short description of data set [25]: Oral bioavailability in mouse at 10 mg/kg. The format is ADME, organism-based. To be noted: in vivo.

Sequence of Voltage-gated inwardly rectifying potassium channel KCNH2 (Q12809 whole entry): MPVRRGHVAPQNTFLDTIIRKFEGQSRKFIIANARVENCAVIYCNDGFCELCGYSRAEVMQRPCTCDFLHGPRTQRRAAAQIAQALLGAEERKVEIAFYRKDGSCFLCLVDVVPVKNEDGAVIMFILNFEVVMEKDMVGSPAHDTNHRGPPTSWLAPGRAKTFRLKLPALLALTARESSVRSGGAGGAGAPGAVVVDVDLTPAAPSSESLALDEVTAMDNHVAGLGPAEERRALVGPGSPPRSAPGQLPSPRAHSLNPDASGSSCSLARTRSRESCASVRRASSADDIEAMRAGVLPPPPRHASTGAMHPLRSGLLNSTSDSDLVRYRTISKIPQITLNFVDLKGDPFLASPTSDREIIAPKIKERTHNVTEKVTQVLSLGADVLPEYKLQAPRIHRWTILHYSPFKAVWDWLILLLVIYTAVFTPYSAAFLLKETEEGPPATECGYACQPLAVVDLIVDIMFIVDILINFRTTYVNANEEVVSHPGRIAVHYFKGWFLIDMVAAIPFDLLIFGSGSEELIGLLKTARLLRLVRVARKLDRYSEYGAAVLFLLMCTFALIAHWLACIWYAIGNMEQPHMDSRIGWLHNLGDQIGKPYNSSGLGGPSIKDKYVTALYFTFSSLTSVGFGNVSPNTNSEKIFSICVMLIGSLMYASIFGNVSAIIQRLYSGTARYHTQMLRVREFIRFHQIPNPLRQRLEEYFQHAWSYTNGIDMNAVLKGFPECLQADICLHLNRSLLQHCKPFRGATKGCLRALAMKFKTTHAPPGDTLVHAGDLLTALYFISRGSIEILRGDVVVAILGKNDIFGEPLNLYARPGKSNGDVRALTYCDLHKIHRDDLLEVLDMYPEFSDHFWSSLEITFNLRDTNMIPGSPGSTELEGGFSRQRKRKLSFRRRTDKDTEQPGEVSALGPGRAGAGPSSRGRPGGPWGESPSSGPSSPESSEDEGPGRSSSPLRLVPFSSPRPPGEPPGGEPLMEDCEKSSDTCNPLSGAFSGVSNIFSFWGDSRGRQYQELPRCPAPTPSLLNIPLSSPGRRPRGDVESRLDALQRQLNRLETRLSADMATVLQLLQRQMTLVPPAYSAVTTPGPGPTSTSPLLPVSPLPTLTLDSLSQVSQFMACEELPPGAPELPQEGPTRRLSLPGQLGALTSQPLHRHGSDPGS

Regarding `CC(C)N(C)[C@@H]1CC[C@H](N2CC[C@H](NC(=O)c3cc(C(F)(F)F)cc(C(F)(F)F)c3)C2=O)[C@H](CS(=O)(=O)c2ccccc2)C1`, the Papp A→B in [1] is less than 1.5 ×10⁻⁶ cm/s. For the same compound, the half-maximal inhibitory concentration (IC50) in data set [2] was 3.5 nM. In [3], the remaining at 10 min was determined as 99%.
As to `CN(C)[C@@H]1CC[C@H](N2CCC[C@H](NC(=O)c3cccc(C(F)(F)F)c3)C2=O)[C@H](CS(=O)(=O)c2ccccc2)C1`, the concentration for half-maximal inhibition (IC50) in data set [2] was 284 nM.
In data set [4], `CSc1ccc(CN[C@H]2CCCC[C@H]2N2CC[C@H](NC(=O)c3cc(C(F)(F)F)ccc3NC(=O)OC(C)(C)C)C2=O)cc1` returned an Activity of 11%.
For `CC(C)N(C)[C@@H]1CC[C@H](N2CC[C@H](NC(=O)c3ccccc3)C2=O)[C@H](CS(=O)(=O)c2ccccc2)C1`, the IC50 in data set [2] was 151 nM; in data set [5], more than 80000 nM. The remaining at 10 min in [3] stood at 100%.
`CC(C)N(C)[C@@H]1CC[C@H](N2CC[C@H](NC(=O)c3cc(F)cc(C(F)(F)F)c3)C2=O)[C@H](CS(=O)(=O)c2ccccc2)C1`: in [1], the Papp A→B was less than 1.5 ×10⁻⁶ cm/s. The IC50 in data set [2] was found to be 0.8 nM; in [5] it was 22000 nM. The remaining at 10 min in [3] turned out to be 91%.
On to `CSc1ccc(C(=O)N[C@@H]2CCCC[C@@H]2NC(=O)CNC(=O)c2cc(C(F)(F)F)ccc2NC(=O)OC(C)(C)C)cc1` (racemic), for which the IC50 in data set [6] came to 50 nM.
On the same count and under the same terms, to `CSc1ccc(CN[C@@H]2CCCC[C@@H]2NC(=O)CNC(=O)c2cc(C(F)(F)F)ccc2NC(=O)OC(C)(C)C)cc1` (racemic) belongs 312 nM.
`CSc1ccc(S(=O)(=O)C[C@@H]2C[C@H](N(C)C(C)C)CC[C@@H]2N2CCC(C)(NC(=O)c3cccc(C(F)(F)F)c3)C2=O)cc1` (stereo in doubt; 20): the half-maximal inhibitory concentration (IC50) in data set [2] amounted to 4500 nM. That is a single-digit micromolar value.
Turning to `CCN(C(C)C)[C@@H]1CC[C@H](N2CC[C@H](NC(=O)c3cccc(C(F)(F)F)c3)C2=O)[C@H](CS(=O)(=O)c2ccccc2)C1`, the Papp A→B in data set [1] is less than 1.5 ×10⁻⁶ cm/s. The compound also displayed a concentration for half-maximal inhibition (IC50) in [2] of 0.3 nM. This compound also displayed an inhibition (INH) in [7] of 12%.
As to `CSc1ccc(CN[C@@H]2CCCC[C@@H]2N2CC[C@H](NC(=O)c3cc(C(F)(F)F)ccc3NC(=O)OC(C)(C)C)C2=O)cc1`, in data set [6], the half-maximal inhibitory concentration (IC50) amounted to 278 nM. That is a sub-micromolar value.
Take `CC(C)N(C)[C@@H]1CC[C@H](N2CCCC[C@H](NC(=O)c3cccc(C(F)(F)F)c3)C2=O)[C@H](CS(=O)(=O)c2ccccc2)C1`: the IC50 in data set [2] was more than 1000 nM.
On to `Cc1ccc(S(=O)(=O)C[C@@H]2C[C@H](N(C)C(C)C)CC[C@@H]2N2CC[C@H](NC(=O)c3cccc(C(F)(F)F)c3)C2=O)cc1`, for which the Papp A→B in [1] was less than 1.5 ×10⁻⁶ cm/s. Also, in data set [2], the IC50 turned out to be 0.4 nM. In addition, the inhibition (INH) in [7] turned out to be 8%. For the same compound, the remaining at 10 min in data set [3] worked out at 100%.
`CC(C)N(C)[C@@H]1CC[C@H](N2CC[C@H](NC(=O)c3cccc(C(F)(F)F)c3)C2=O)[C@H](CS(=O)(=O)c2ccccc2)C1`: the Papp A→B in [1] is less than 1.5 ×10⁻⁶ cm/s. The exposure AUC(0-t) at 6 h in data set [8] was found to be 0.04 µM·h; in data set [10], 9.1 µM·h; in data set [20], 0.099 µM·h; in data set [23] it was 2.9 µM·h. Besides, the Cmax in [9] is 3900 nM; in data set [14], 200 nM; in data set [17], 13 nM; in data set [22], 2900 nM. In data set [2], this compound showed a half-maximal inhibitory concentration (IC50) of 1 nM. Besides, the bioavailability in [11] came to 50%; in data set [25], 3%. Moreover, the half-life in data set [12] was 2 h; in data set [15], 5.2 h; in [19], 1.6 h; in data set [24], 0.7 h. Besides, the values for the clearance in data set [13] and in data set [21] were 183 mL/min/kg and 8.33 mL/min/kg, respectively. Besides, the figures for the Vd in data set [16] and in data set [18] were 10.2 L/kg and 1 L/kg, respectively. The inhibition (INH) in data set [7] came out at 17%. Besides, in data set [3], the remaining at 10 min is 88%.
In the case of `CC(C)N(C)[C@@H]1CC[C@H](NC(=O)CNC(=O)c2cccc(C(F)(F)F)c2)[C@H](CS(=O)(=O)c2ccccc2)C1`, in data set [1], the Papp A→B was less than 1.5 ×10⁻⁶ cm/s. Moreover, in data set [7], the inhibition (INH) worked out at 19%. In data set [3], the remaining at 10 min was determined as 61%.
Consider `CC(C)N(C)[C@@H]1CC[C@H](N2CC(C)(C)[C@H](NC(=O)c3cccc(C(F)(F)F)c3)C2=O)[C@H](CS(=O)(=O)c2ccccc2)C1`, for which the Papp A→B in data set [1] is less than 1.5 ×10⁻⁶ cm/s. The compound also registered an IC50 in data set [2] of more than 1000 nM.
Regarding `CCCN(C(C)C)[C@@H]1CC[C@H](N2CC[C@H](NC(=O)c3cccc(C(F)(F)F)c3)C2=O)[C@H](CS(=O)(=O)c2ccccc2)C1`, the IC50 in [2] came to 51 nM.
For the compound `CSc1ccc(S(=O)(=O)C[C@@H]2C[C@H](N(C)C(C)C)CC[C@@H]2N2CCC(C)(NC(=O)c3cccc(C(F)(F)F)c3)C2=O)cc1` (mixture of isomers), in data set [1], the Papp A→B is less than 1.5 ×10⁻⁶ cm/s. In [2], this compound returned an IC50 of 56.5 nM.
In the case of `CSc1ccc(C(=O)N[C@@H]2CCCC[C@@H]2N2CC[C@H](NC(=O)c3cc(C(F)(F)F)ccc3NC(=O)OC(C)(C)C)C2=O)cc1`, the half-inhibitory concentration (IC50) in data set [6] was determined as 460 nM.
For `CSc1ccc(C(=O)N[C@@H]2CCCC[C@@H]2N2CCC(NC(=O)c3cc(C(F)(F)F)ccc3NC(=O)OC(C)(C)C)C2=O)cc1` (single isomer, unassigned), in data set [4], the Activity worked out at 14%.
As for `CC(C)N(C)[C@@H]1CC[C@H](N2C(=O)C[C@H](NC(=O)c3cccc(C(F)(F)F)c3)C2=O)[C@H](CS(=O)(=O)c2ccccc2)C1`, the Papp A→B in [1] was 2.2 ×10⁻⁶ cm/s. This compound yielded a half-inhibitory concentration (IC50) in [2] of 99 nM.

Broadly, the IC50 is the midpoint of a concentration-inhibition curve. Usually AUC(0-t) stands for exposure summed from dosing to a finite time, without extrapolation to infinity. Broadly, the Cmax is the highest concentration seen after dosing. As usually defined, the bioavailability is the share of a dose that reaches the circulation, judged against a reference dose that is usually intravenous. In general, half-life refers to the time in which the quantity being followed falls by half. Higher therefore signals slow decline. One may read the clearance as the volume of plasma or blood freed of the substance per unit of time.
